Assay results reported in ChEMBL document CHEMBL1127484, “5-Aryl-3-(alkylthio)-4H-1,2,4-triazoles as selective antagonists of strychnine-induced convulsions and potential antispastic agents” (J Med Chem, 1994).
Active and inactive are the calls of the source.

Key:
Mus musculus [1] = assay: Effective dose required for antagonist activity against pentylenetetrazole-induced seizures in mice when administered intraperitoneally; type: functional; details: ip
Procedure, shortened: (§1)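 CD-1 male mice (18–26 g), groups of 5 or 10, housed individually, dosed ip in distilled H2O or H2O/Tween 80. Convulsant given 30 min later. Strychnine sulfate 2.7 mg/kg ip: protection = no tonic extension >15 min. MES 50 mA, 0.2 s, corneal: no tonic hind-limb extension. PTZ 60 mg/kg iv: no clonic seizures for 2 min. MPA 100 mg/kg iv: no seizures for 5 min. ED50 by quantal analysis from ≥4 doses, ≥10 mice each.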

[2] = Dose encompassing the 50% lethal effect was recorded when administered intraperitoneally in mice; type: ADME, organism-based; details: mouse, in vivo, ip
Procedure, shortened: (§2)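 Deaths were recorded over the 7 days after dosing. The estimated LD50 was taken as the dose range spanning 50% lethality.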

Mus musculus [3] = assay: Effective dose required for antagonist activity against maximal electroshock induced seizures in mice when administered intraperitoneally; type: functional; details: ip; procedure, shortened: as §1
Mus musculus [4] = assay: Effective dose required for antagonist activity against strychnine induced seizures in mice when administered intraperitoneally; type: functional; details: ip; procedure, shortened: as §1
Mus musculus [5] = assay: Effective dose required for antagonist activity against 3-mercaptopropionic-acid induced seizures in mice when administered intraperitoneally; type: functional; details: ip; procedure, shortened: as §1
Mus musculus [6] = assay: Effective dose required for antagonist activity against pentylenetetrazole-induced seizures in mice when administered intraperitoneally; Range is 100-200; type: functional; details: ip; procedure, shortened: as §1
[7] = Dose encompassing the 50% lethal effect was recorded when administered intraperitoneally in mice; 400-800; type: ADME, organism-based; details: mouse, in vivo, ip; procedure, shortened: as §2
Mus musculus [8] = assay: Effective dose required for antagonist activity against pentylenetetrazole-induced seizures in mice when administered intraperitoneally; 100-200; type: functional; details: ip; procedure, shortened: as §1
[9] = Dose encompassing the 50% lethal effect was recorded when administered intraperitoneally in mice; Range is 400-800; type: ADME, organism-based; details: mouse, in vivo, ip; procedure, shortened: as §2
Mus musculus [10] = assay: Effective dose required for antagonist activity against pentylenetetrazole-induced seizures in mice when administered intraperitoneally; Range is 50-100; type: functional; details: ip; procedure, shortened: as §1
Mus musculus [11] = assay: Effective dose required for antagonist activity against maximal electroshock induced seizures in mice when administered intraperitoneally; Range is 100-200; type: functional; details: ip; procedure, shortened: as §1
Mus musculus [12] = assay: Effective dose required for antagonist activity against 3-mercaptopropionic-acid-induced seizures in mice when administered intraperitoneally; Range is 100-200; type: functional; details: ip; procedure, shortened: as §1
[13] = molecular target: T1, GABA-A receptor; anion channel (Rattus norvegicus) (UniProt O09028+P15431+P18506+P18508+P19969+P20236+P23574+P23576+P28471+P28473+P30191+P62813+P63079+P63138+Q91ZM7+Q9ES14); assay: In vitro displacement of [3H]muscimol from GABA-A receptor in rat cortical membranes at 100 uM (Inactive); type: cell membranes; details: Membrane
Rattus norvegicus [14] = assay: Effect of compound on hyperreflexia in spinal transected rats at 10 mg/Kg; type: functional
Procedure, shortened: (§3)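 Spinal-transected rats, 5-10 weeks post-transection. Hind-limb activity recorded by transducer. Output integrated over the first 3 s after leg pull (stretch-evoked reflex function) and over the next 57 s (spontaneous hyperreflexia). Sessions were run before and after ip dosing. Test agent given as suspension in distilled H2O/1% Tween 80, or as solution in distilled H2O. Data expressed as % of control; paired t test or least-squared-means comparisons.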

Rattus norvegicus [15] = assay: Effect of compound on reflux function in spinal transected rats at 40 mg/Kg; type: functional; procedure, shortened: as §3
Rattus norvegicus [16] = assay: Effect of compound on […] function in spinal transected rats at 10 mg/Kg; type: functional; procedure, shortened: as §3
[17] = molecular target: T1, GABA-A receptor; anion channel (Rattus norvegicus); assay: In vitro displacement of [3H]flunitrazepam at GABA-A benzodiazepine site in rat cortical membranes at 100 uM (Inactive); type: cell membranes; details: Membrane
Rattus norvegicus [18] = assay: Effect of compound on reflux function in spinal transected rats at 20 mg/Kg; type: functional; procedure, shortened: as §3
Rattus norvegicus [19] = assay: Effect of compound on hyperreflexia in spinal transected rats at 40 mg/Kg; type: functional; procedure, shortened: as §3
[20] = molecular target: GABA B receptor (Rattus norvegicus) (UniProt Q9Z0U4+O88871); assay: In vitro displacement of [3H]baclofen at GABA-B receptor in rat cortical membranes at 100 uM (Inactive); type: cell membranes; details: Membrane
Rattus norvegicus [21] = assay: Effect of compound on reflux function in spinal transected rats at 5 mg/Kg; type: functional; procedure, shortened: as §3
Rattus norvegicus [22] = assay: Effect of compound on hyperreflexia in spinal transected rats at 20 mg/Kg; type: functional; procedure, shortened: as §3
[23] = molecular target: Gamma-aminobutyric acid receptor subunit gamma-1 (Rattus norvegicus) (UniProt P23574); assay: Enhancement of 1 uM muscimol-stimulated 36Cl- uptake into rat cerebellar membrane; type: functional; details: Cerebellum
Procedure, shortened: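 Rat cerebellar membrane vesicles (adult male Sprague-Dawley) in HEPES/Tris buffer, pH 7.5. Preincubated on ice for 15 min with vehicle (0.2% DMSO) or 10 μM compound, then 5 min at 34 °C. 36Cl uptake run for 3 s with 1 μM muscimol and stopped by ice-cold 100 μM picrotoxin buffer plus filtration. Muscimol-stimulated uptake = uptake minus uptake without muscimol, in nmol/mg protein/3 s. Mean ± SEM, n = 3; Student's t test.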

[24] = molecular target: T1, GABA-A receptor; anion channel (Rattus norvegicus); assay: In vitro displacement of [35S]TBPS at GABA-A picrotoxin convulsant site in rat cortical membranes at 100 uM (Inactive); type: cell membranes; details: Membrane
Mus musculus [25] = assay: Effective dose required for antagonist activity against pentylenetetrazole-induced seizures in mice when administered intraperitoneally; Range 100-200; type: functional; details: ip; procedure, shortened: as §1
Mus musculus [26] = assay: Effective dose required for antagonist activity against 3-mercaptopropionic-acid-induced seizures in mice when administered intraperitoneally; Range 100-200; type: functional; details: ip; procedure, shortened: as §1
Mus musculus [27] = assay: Effective dose required for antagonist activity against pentylenetetrazole-induced seizures in mice when administered intraperitoneally; Range is 25-50; type: functional; details: ip; procedure, shortened: as §1

Chain of Gamma-aminobutyric acid receptor subunit gamma-1 (Rattus norvegicus) (P23574 whole entry): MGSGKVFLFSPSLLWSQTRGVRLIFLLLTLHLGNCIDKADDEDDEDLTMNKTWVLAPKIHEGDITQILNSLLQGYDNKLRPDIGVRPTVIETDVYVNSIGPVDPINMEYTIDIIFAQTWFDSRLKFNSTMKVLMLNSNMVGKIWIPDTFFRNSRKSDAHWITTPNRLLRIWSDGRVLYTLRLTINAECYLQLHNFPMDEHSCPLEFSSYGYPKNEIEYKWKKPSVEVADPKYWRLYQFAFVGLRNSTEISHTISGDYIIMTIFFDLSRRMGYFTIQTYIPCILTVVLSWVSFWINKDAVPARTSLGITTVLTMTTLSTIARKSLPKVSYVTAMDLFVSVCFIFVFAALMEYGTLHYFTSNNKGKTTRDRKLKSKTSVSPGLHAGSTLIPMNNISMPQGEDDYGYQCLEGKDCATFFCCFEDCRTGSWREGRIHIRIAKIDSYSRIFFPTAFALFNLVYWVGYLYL

SMILES	ED50 (Mus musculus [1])	LD50 [2]	ED50 (Mus musculus [3])	ED50 (Mus musculus [4])	ED50 (Mus musculus [5])	also measured
CSc1nnc(-c2ccc(Cl)cc2)n1C	> 200 mg/kg	> 800 mg/kg	> 200 mg/kg	28.1 mg/kg		
CSc1nnc(-c2cccc3ccccc23)n1C	> 200 mg/kg	> 800 mg/kg	> 200 mg/kg	> 200 mg/kg	> 200 mg/kg	
CCCC(CCC)C(=O)O [VALPROIC ACID]			> 200 mg/kg	> 200 mg/kg		ED50 (Mus musculus [6]): 200 mg/kg
CCSc1nnc(-c2ccccc2)n1C			> 200 mg/kg	> 200 mg/kg	> 200 mg/kg	LD50 [7]: 800 mg/kg; ED50 (Mus musculus [8]): 200 mg/kg
CSc1nnc(-c2ccccc2F)n1C	61.3 mg/kg		> 200 mg/kg	8.8 mg/kg		LD50 [9]: 800 mg/kg
CCSc1nnc(-c2ccccc2F)n1C					> 200 mg/kg	LD50 [9]: 800 mg/kg; ED50 (Mus musculus [10]): 100 mg/kg; ED50 (Mus musculus [11]): 200 mg/kg
CCS(=O)(=O)c1nnc(-c2ccccc2)n1C		> 800 mg/kg	> 200 mg/kg			ED50 (Mus musculus [12]): 200 mg/kg; ED50 (Mus musculus [10]): 100 mg/kg
Cn1c(-c2ccccc2)nnc1S(C)(=O)=O	55 mg/kg	> 800 mg/kg	> 200 mg/kg		> 200 mg/kg	Displacement [13]: inactive; Control (Rattus norvegicus [14]): 46%; Control (Rattus norvegicus [15]): 87%; Control (Rattus norvegicus [16]): 116%; Displacement [17]: inactive; Control (Rattus norvegicus [18]): 114%; Control (Rattus norvegicus [19]): 43%; Displacement [20]: inactive; Control (Rattus norvegicus [21]): 101%; Control (Rattus norvegicus [22]): 78%; Uptake (nM 3s-1 (mg of protein)-1) [23]: 3.82; Displacement [24]: inactive
O=C1NC(=O)C(c2ccccc2)(c2ccccc2)N1 [PHENYTOIN]	> 32 mg/kg		25.9 mg/kg	> 200 mg/kg	89 mg/kg	
CSc1nnc(-c2ccccc2)n1C		> 800 mg/kg	> 200 mg/kg	37.8 mg/kg		ED50 (Mus musculus [25]): 200 mg/kg; ED50 (Mus musculus [26]): 200 mg/kg
Cc1ccc(-c2nnc(S(C)(=O)=O)n2C)cc1	> 200 mg/kg	> 800 mg/kg	> 200 mg/kg	> 200 mg/kg	> 200 mg/kg	
Cn1nc(-c2ccc(Cl)cc2)nc1S(C)(=O)=O	> 200 mg/kg	> 800 mg/kg	> 200 mg/kg	> 200 mg/kg	> 200 mg/kg	
CC[S+]([O-])c1nnc(-c2ccccc2F)n1C (centres undefined)	> 200 mg/kg	> 800 mg/kg		32.7 mg/kg	> 200 mg/kg	ED50 (Mus musculus [11]): 200 mg/kg
CCn1c(SC)nnc1-c1ccccc1F		> 800 mg/kg		75 mg/kg		ED50 (Mus musculus [12]): 200 mg/kg; ED50 (Mus musculus [27]): 50 mg/kg; ED50 (Mus musculus [11]): 200 mg/kg
CSc1nnc(-c2cccs2)n1C	> 100 mg/kg		> 100 mg/kg	34.1 mg/kg	> 100 mg/kg	LD50 [9]: 800 mg/kg
Cn1c(-c2ccccc2F)nnc1S(C)(=O)=O	> 100 mg/kg	> 800 mg/kg	> 100 mg/kg	17.6 mg/kg	> 100 mg/kg	
Cn1nc(-c2cccc(F)c2)nc1S(C)(=O)=O	> 100 mg/kg		> 100 mg/kg	> 100 mg/kg	> 100 mg/kg	LD50 [9]: 800 mg/kg
CSc1nc(-c2ccc(Cl)cc2)nn1C		> 800 mg/kg	> 200 mg/kg	> 200 mg/kg	> 200 mg/kg	ED50 (Mus musculus [10]): 100 mg/kg
Cn1c(-c2cccc3ccccc23)nnc1S(C)(=O)=O	> 200 mg/kg	> 800 mg/kg	> 200 mg/kg	> 200 mg/kg	> 200 mg/kg	
CCS(=O)(=O)c1nnc(-c2ccccc2F)n1C		> 800 mg/kg	> 200 mg/kg	85.8 mg/kg	> 200 mg/kg	ED50 (Mus musculus [6]): 200 mg/kg
CSc1nnc(-c2cccc(F)c2)n1C	> 200 mg/kg	> 800 mg/kg	> 200 mg/kg	13.8 mg/kg	> 200 mg/kg	
